Calls of active or inactive are those of the source. The rule behind the calls is not given here.
Assays:
Mus musculus = experiment: Antiinflammatory activity in C57BL/6 mouse model of LPS-induced acute lung injury assessed as reduction in lung wet/dry ratio at 10 mg/kg, ip administered daily for one week prior to LPS challenge and measured after 6 hrs; assay type: functional, organism-based
Summary of the method: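 C57BL/6 mice (eight per group) received 10 mg/kg i.p. daily for one week; vehicle was 0.9% saline. They were then challenged with intratracheal LPS at 5 mg/kg and sacrificed 6 h later. Endpoints were lung wet/dry weight ratio and total and neutrophil cell counts in BALF, reported as mean ± SEM, n = 6.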

[1] = Apparent clearance during terminal phase in Sprague-Dawley rat at 5 mg/kg, iv by UHPLC-MS/MS analysis; assay type: ADME, organism-based; details: in vivo
Summary of the method: (§1)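 Male Sprague-Dawley rats (250 ± 20 g) fasted overnight with free access to water, n = 5 per route. Intravenous dose was 5 mg/kg; the intragastric dose is printed as 20 mg/kg in the methods and 50 mg/kg in the table. Tail blood was taken at 0.083, 0.25, 0.5, 1, 2, 4, 6, 9, 12 and 24 h. Samples were centrifuged (12000 rpm, 10 min), deproteinized with 2 volumes of acetonitrile, re-centrifuged and quantified by UHPLC-MS/MS.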

[2] = Apparent volume of distribution during terminal phase in Sprague-Dawley rat at 5 mg/kg, iv by UHPLC-MS/MS analysis; assay type: ADME, organism-based; details: in vivo; summary of the method: as §1
[3] = Apparent volume of distribution during terminal phase in Sprague-Dawley rat at 50 mg/kg, po by UHPLC-MS/MS analysis; assay type: ADME, organism-based; details: in vivo; summary of the method: as §1
[4] = MRT (0 to infinity) in Sprague-Dawley rat at 50 mg/kg, po by UHPLC-MS/MS analysis; assay type: ADME, organism-based; details: in vivo; summary of the method: as §1
[5] = AUC (0 to infinity) in Sprague-Dawley rat at 50 mg/kg, po by UHPLC-MS/MS analysis; assay type: ADME, organism-based; set-up: dose 50 mg/kg, time infinity, route oral; details: in vivo; summary of the method: as §1
[6] = Half life in Sprague-Dawley rat at 50 mg/kg, po by UHPLC-MS/MS analysis; assay type: ADME, organism-based; details: in vivo; summary of the method: as §1
[7] = MRT (0 to t) in Sprague-Dawley rat at 50 mg/kg, po by UHPLC-MS/MS analysis; assay type: ADME, organism-based; details: in vivo; summary of the method: as §1
[8] = Cmax in Sprague-Dawley rat at 50 mg/kg, po by UHPLC-MS/MS analysis; assay type: ADME, organism-based; set-up: dose 50 mg/kg, route oral; details: in vivo; summary of the method: as §1
[9] = Tmax in Sprague-Dawley rat at 5 mg/kg, iv by UHPLC-MS/MS analysis; assay type: ADME, organism-based; details: in vivo
Summary of the method: (§2)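 Male SD rats (250 ± 20 g), fasted overnight with water ad libitum, dosed intravenously or intragastrically, n = 5. Tail blood taken at 0.083, 0.25, 0.5, 1, 2, 4, 6, 9, 12 and 24 h post-dose and centrifuged 12000 rpm, 10 min. Supernatant mixed with 2 volumes acetonitrile, vortexed and re-centrifuged. Drug measured by UHPLC-MS/MS; PK parameters derived from time-concentration data.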

[10] = Tmax in Sprague-Dawley rat at 50 mg/kg, po by UHPLC-MS/MS analysis; assay type: ADME, organism-based; details: in vivo; summary of the method: as §2
[11] = AUC (0 to t) in Sprague-Dawley rat at 50 mg/kg, po by UHPLC-MS/MS analysis; assay type: ADME, organism-based; details: in vivo; summary of the method: as §1
[12] = AUC (0 to infinity) in Sprague-Dawley rat at 5 mg/kg, iv by UHPLC-MS/MS analysis; assay type: ADME, organism-based; set-up: dose 5 mg/kg, route intravenous, time infinity; details: in vivo; summary of the method: as §1
[13] = Cmax in Sprague-Dawley rat at 5 mg/kg, iv by UHPLC-MS/MS analysis; assay type: ADME, organism-based; set-up: dose 5 mg/kg, route intravenous; details: in vivo; summary of the method: as §1
[14] = MRT (0 to t) in Sprague-Dawley rat at 5 mg/kg, iv by UHPLC-MS/MS analysis; assay type: ADME, organism-based; details: in vivo; summary of the method: as §1

CLz/F [1] [L/h/kg]	Vz/F [2] [L/kg]	Vz/F [3] [L/kg]	MRT inf [4] [h]	AUC [5] [µg·h/mL]	t1/2 [6] [h]	MRT last [7] [h]	Cmax [8] [µg/mL]	Tmax [9] [min]	Tmax [10] [h]	AUC(0-t) [11] [µg·h/mL]	AUC [12] [µg·h/mL]	Cmax [13] [µg/mL]	MRT last [14] [h]	Structure (SMILES)	Activity (Mus musculus)
–	–	–	–	–	–	–	–	–	–	–	–	–	–	COc1cc(/C=C/C(=O)N2CCC/C(=C\c3cc(OC)c(OC)c(OC)c3)C2=O)ccc1O	Active
404.4	59.5	827.1	12.3	0.3256	6.7	7.8	0.113	6	3.3	0.231	0.1224	0.0164	11.3	COc1cc(/C=C/C(=O)N2CCC/C(=C\c3cc(OC)c(OC)c(OC)c3)C2=O)ccc1OC(C)=O	–

Source: ChEMBL document CHEMBL4387702, “Design and synthesis novel di-carbonyl analogs of curcumin (DACs) act as potent anti-inflammatory agents against LPS-induced acute lung injury (ALI)” (Eur J Med Chem, 2019)
